Measurements reported in ChEMBL document CHEMBL1140069, “In vitro antifungal activity of polyfunctionalized 2-(hetero)arylquinolines prepared through imino Diels-Alder reactions” (2008).
≈ marks a conversion by molar mass, not a printed value.

Tests used:
Format in all cases: functional
Cryptococcus neoformans [1] = experiment: Antimicrobial activity against Cryptococcus neoformans IM 00319 isolate at 50 ug/ml after 48 hrs
In short: (§1)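 Percent growth inhibition in 96-well microplates. Compound stocks in DMSO (≤2%) were diluted in RPMI-1640 to final 100–6.25 µg/mL, and 100 µL inoculum was added (final 200 µL). Controls were a growth well (inoculum with matching DMSO, no compound) and a sterility well (no inoculum). Inhibition was calculated against growth and sterility wells.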

Candida albicans [2] = experiment: Antimicrobial activity against Candida albicans C130 isolate at 25 ug/ml after 24 hrs
In short: (§2)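 Growth-inhibition microplate test. Strains are grown on Sabouraud-chloramphenicol agar for 48 h at 30 °C, and inoculum is added to RPMI-1640 containing compound at a final 100–6.25, with DMSO ≤2%. Each strain has a growth control (same DMSO, no compound) and a sterility control.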

Candida albicans [3] = experiment: Antimicrobial activity against Candida albicans C127 isolate at 6.25 ug/ml after 24 hrs; settings: C127, 24 h; in short: as §2
Candida albicans [4] = experiment: Antimicrobial activity against Candida albicans C129 isolate at 12.5 ug/ml after 24 hrs; in short: as §2
Candida parapsilosis [5] = experiment: Antimicrobial activity against Candida parapsilosis C124 isolate at 6.25 ug/ml after 24 hrs; settings: Lodderomyces parapsilosis; in short: as §1
Cryptococcus neoformans [6] = experiment: Antimicrobial activity against Cryptococcus neoformans IM 961951 isolate at 100 ug/ml after 48 hrs; in short: as §1
Pichia kudriavzevii [7] = experiment: Antimicrobial activity against Candida krusei C117 isolate at 100 ug/ml after 24 hrs; in short: as §1
[8] = tested on: Trichophyton mentagrophytes; experiment: Antifungal activity against Trichophyton mentagrophytes ATCC 9972 after 48 hrs by broth microdilution technique; settings: ATCC 9972, 48 h
In short: (§3)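 CLSI broth microdilution: M-27 A2 for yeasts and M-38 A for filamentous fungi. Medium is RPMI-1640 buffered to pH 7.0 with MOPS. Compound is diluted twofold from 250 to 0.98, final DMSO ≤2%. Inoculum is 1–5 × 10³ CFU/mL. Plates are incubated at 35 °C in a moist, dark chamber and read visually at 48 h. MIC100 is the lowest concentration giving total growth inhibition versus drug-free control.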

Cryptococcus neoformans [9] = experiment: Antimicrobial activity against Cryptococcus neoformans IM 972724 isolate at 6.25 ug/ml after 48 hrs
In short: (§4)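 Clinical Cryptococcus isolates kept on Sabouraud-dextrose agar slopes; inoculum 1–5 × 10³ CFU/mL. Quinoline DMSO stocks were diluted in RPMI-1640 to final 100–6.25 µg/mL, with DMSO ≤2%. An equal volume of inoculum was added (200 µL per well). Run in triplicate.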

Candida parapsilosis [10] = experiment: Antimicrobial activity against Candida parapsilosis C124 isolate at 50 ug/ml after 24 hrs; settings: Lodderomyces parapsilosis; in short: as §1
Cryptococcus neoformans [11] = experiment: Antimicrobial activity against Cryptococcus neoformans IM 042074 isolate at 50 ug/ml after 48 hrs; in short: as §1
Cryptococcus neoformans [12] = experiment: Antimicrobial activity against Cryptococcus neoformans IM 042074 isolate at 6.25 ug/ml after 48 hrs; in short: as §1
Pichia kudriavzevii [13] = experiment: Antimicrobial activity against Candida krusei C117 isolate at 50 ug/ml after 24 hrs; in short: as §1
Candida albicans [14] = experiment: Antimicrobial activity against Candida albicans C126 isolate at 6.25 ug/ml after 24 hrs; in short: as §2
Cryptococcus neoformans [15] = experiment: Antimicrobial activity against Cryptococcus neoformans IM 983040 isolate at 12.5 ug/ml after 48 hrs; in short: as §4
Cryptococcus neoformans [16] = experiment: Antimicrobial activity against Cryptococcus neoformans IM 972751 isolate at 25 ug/ml after 48 hrs; in short: as §4
Cryptococcus neoformans [17] = experiment: Antimicrobial activity against Cryptococcus neoformans IM 031706 isolate at 50 ug/ml after 48 hrs; in short: as §1
Cryptococcus neoformans [18] = experiment: Antimicrobial activity against Cryptococcus neoformans IM 031706 isolate at 12.5 ug/ml after 48 hrs; in short: as §1
Pichia kudriavzevii [19] = experiment: Antimicrobial activity against Candida krusei C117 isolate at 12.5 ug/ml after 24 hrs; in short: as §1
Cryptococcus neoformans [20] = experiment: Antimicrobial activity against Cryptococcus neoformans IM 983040 isolate at 6.25 ug/ml after 48 hrs; in short: as §4
Cryptococcus neoformans [21] = experiment: Antimicrobial activity against Cryptococcus neoformans IM 983036 isolate at 25 ug/ml after 48 hrs; in short: as §4
Cryptococcus neoformans [22] = experiment: Antimicrobial activity against Cryptococcus neoformans IM 983040 isolate at 100 ug/ml after 48 hrs; in short: as §4
Candida albicans [23] = experiment: Antimicrobial activity against Candida albicans C127 isolate at 12.5 ug/ml after 24 hrs; settings: C127, 24 h; in short: as §2
Cryptococcus neoformans [24] = experiment: Antimicrobial activity against Cryptococcus neoformans IM 031706 isolate at 100 ug/ml after 48 hrs; in short: as §1
Candida albicans [25] = experiment: Antimicrobial activity against Candida albicans ATCC 10231 at 100 ug/ml after 24 hrs; settings: ATCC 10231, 24 h; in short: as §2
Candida albicans [26] = experiment: Antimicrobial activity against Candida albicans C128 isolate at 12.5 ug/ml after 24 hrs; in short: as §2
Cryptococcus neoformans [27] = experiment: Antimicrobial activity against Cryptococcus neoformans IM 983036 isolate at 6.25 ug/ml after 48 hrs; in short: as §4
Cryptococcus neoformans [28] = experiment: Antimicrobial activity against Cryptococcus neoformans IM 052470 isolate at 25 ug/ml after 48 hrs; in short: as §1
Cryptococcus neoformans [29] = experiment: Antimicrobial activity against Cryptococcus neoformans IM 052470 isolate at 6.25 ug/ml after 48 hrs; in short: as §1
Cryptococcus neoformans [30] = experiment: Antimicrobial activity against Cryptococcus neoformans ATCC 32264 at 25 ug/ml after 48 hrs; settings: ATCC 32264, 48 h; in short: as §1
Pichia kudriavzevii [31] = experiment: Antimicrobial activity against Candida krusei C117 isolate at 25 ug/ml after 24 hrs; in short: as §1
Cryptococcus neoformans [32] = experiment: Antimicrobial activity against Cryptococcus neoformans IM 983040 isolate at 50 ug/ml after 48 hrs; in short: as §4
Cryptococcus neoformans [33] = experiment: Antimicrobial activity against Cryptococcus neoformans IM 052470 isolate at 100 ug/ml after 48 hrs; in short: as §1
Candida tropicalis [34] = experiment: Antimicrobial activity against Candida tropicalis C131 isolate at 25 ug/ml after 24 hrs; in short: as §1
Candida albicans [35] = experiment: Antimicrobial activity against Candida albicans C128 isolate at 25 ug/ml after 24 hrs; in short: as §2
Cryptococcus neoformans [36] = experiment: Antimicrobial activity against Cryptococcus neoformans IM 972724 isolate at 100 ug/ml after 48 hrs; in short: as §4
Candida parapsilosis [37] = experiment: Antimicrobial activity against Candida parapsilosis C124 isolate at 12.5 ug/ml after 24 hrs; settings: Lodderomyces parapsilosis; in short: as §1
Candida tropicalis [38] = experiment: Antimicrobial activity against Candida tropicalis C131 isolate at 100 ug/ml after 24 hrs; in short: as §1
Nannizzia gypsea = experiment: Antifungal activity against Microsporum gypseum C115 after 48 hrs by broth microdilution technique; in short: as §3
Candida albicans [39] = experiment: Antimicrobial activity against Candida albicans C128 isolate at 100 ug/ml after 24 hrs; in short: as §2
Cryptococcus neoformans [40] = experiment: Antimicrobial activity against Cryptococcus neoformans IM 031631 isolate at 12.5 ug/ml after 48 hrs; in short: as §1
Cryptococcus neoformans [41] = experiment: Antimicrobial activity against Cryptococcus neoformans IM 983036 isolate at 50 ug/ml after 48 hrs; in short: as §4
Cryptococcus neoformans [42] = experiment: Antimicrobial activity against Cryptococcus neoformans IM 042074 isolate at 100 ug/ml after 48 hrs; in short: as §1
Candida albicans [43] = experiment: Antimicrobial activity against Candida albicans C128 isolate at 50 ug/ml after 24 hrs; in short: as §2

## c1ccc2nc(-c3ccncc3)ccc2c1
Cryptococcus neoformans [1]
  inhibition at 50 µg/mL: 80%
Candida albicans [2]
  inhibition at 25 µg/mL: 48%
Candida albicans [3]
  inhibition at 6.25 µg/mL: 0%
Candida albicans [4]
  inhibition at 12.5 µg/mL: 3%
Candida parapsilosis [5]
  inhibition at 6.25 µg/mL: 0%
Cryptococcus neoformans [6]
  inhibition at 100 µg/mL: 97%
Pichia kudriavzevii [7]
  inhibition at 100 µg/mL: 66%
[8]
  MIC: 50 µg/mL (≈ 242 µM)
Cryptococcus neoformans [9]
  inhibition at 6.25 µg/mL: 0%
Candida parapsilosis [10]
  inhibition at 50 µg/mL: 5%
Cryptococcus neoformans [11]
  inhibition at 50 µg/mL: 87%
Cryptococcus neoformans [12]
  inhibition at 6.25 µg/mL: 68%
Pichia kudriavzevii [13]
  inhibition at 50 µg/mL: 3%
Candida albicans [14]
  inhibition at 6.25 µg/mL: 0%
Cryptococcus neoformans [15]
  inhibition at 12.5 µg/mL: 0%
Cryptococcus neoformans [16]
  inhibition at 25 µg/mL: 9%
Cryptococcus neoformans [17]
  inhibition at 50 µg/mL: 69%
Cryptococcus neoformans [18]
  inhibition at 12.5 µg/mL: 41%
Pichia kudriavzevii [19]
  inhibition at 12.5 µg/mL: 0%
Cryptococcus neoformans [20]
  inhibition at 6.25 µg/mL: 0%
Cryptococcus neoformans [21]
  inhibition at 25 µg/mL: 45%
Cryptococcus neoformans [22]
  inhibition at 100 µg/mL: 45%
Candida albicans [23]
  inhibition at 12.5 µg/mL: 0%
Cryptococcus neoformans [24]
  inhibition at 100 µg/mL: 100%
Candida albicans [25]
  inhibition at 100 µg/mL: 100%
Candida albicans [26]
  inhibition at 12.5 µg/mL: 0%
Cryptococcus neoformans [27]
  inhibition at 6.25 µg/mL: 0%
Cryptococcus neoformans [28]
  inhibition at 25 µg/mL: 53%
Cryptococcus neoformans [29]
  inhibition at 6.25 µg/mL: 0%
Cryptococcus neoformans [30]
  inhibition at 25 µg/mL: 100%
Pichia kudriavzevii [31]
  inhibition at 25 µg/mL: 0%
Cryptococcus neoformans [32]
  inhibition at 50 µg/mL: 34%
Cryptococcus neoformans [33]
  inhibition at 100 µg/mL: 99%
Candida tropicalis [34]
  inhibition at 25 µg/mL: 60%
Candida albicans [35]
  inhibition at 25 µg/mL: 0%
Cryptococcus neoformans [36]
  inhibition at 100 µg/mL: 74%
Candida parapsilosis [37]
  inhibition at 12.5 µg/mL: 0%
Candida tropicalis [38]
  inhibition at 100 µg/mL: 100%
Nannizzia gypsea
  MIC: 50 µg/mL (≈ 242 µM)
Candida albicans [39]
  inhibition at 100 µg/mL: 88%
Cryptococcus neoformans [40]
  inhibition at 12.5 µg/mL: 36%
Cryptococcus neoformans [41]
  inhibition at 50 µg/mL: 69%
Cryptococcus neoformans [42]
  inhibition at 100 µg/mL: 92%
Candida albicans [43]
  inhibition at 50 µg/mL: 15%
